ChEMBL document CHEMBL4152260, “Design, synthesis and biological evaluation of novel quinazoline-2,4-diones conjugated with different amino acids as potential chitin synthase inhibitors” (Eur J Med Chem, 2018)
Converted amounts (≈) assume the structure as drawn.

Assays:
Saccharomyces cerevisiae = test: Inhibition of yeast chitin synthase at 300 ug/ml using UDP-GlcNAc as substrate measured after 1 hr relative to control
Outline: (§1)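 Membrane CHS from S. cerevisiae CGMCC2.145 (YPAD, 30 °C, 48 h; sonication; 55000 g pellet in Tris/33% glycerol). Wells coated with WGA and blocked with BSA. Reaction in pH 6.8 Tris-maleate with 40 mM GlcNAc, 2 mM UDP-GlcNAc, 37 °C, 1 h. Product detected with WGA-HRP and TMB/H2O2, A450. Test solutions 300–18.75 μg/mL. Inhibition = (B0−Bn)/(B0−OD0); IC50 from log c plot.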

Aspergillus flavus [1] = test: Antifungal activity against Aspergillus flavus ATCC 16870 measured after 24 hrs; format: functional; settings: ATCC 16870, 24 h
Candida albicans [2] = test: Antifungal activity against Candida albicans ATCC 76615 measured after 24 hrs; format: functional; settings: ATCC 76615, 24 h
Aspergillus fumigatus [3] = test: Antifungal activity against Aspergillus fumigatus GIMCC 3.19 measured after 24 hrs; format: functional; settings: GIMCC 3.19, 24 h
Cryptococcus neoformans [4] = test: Antifungal activity against Cryptococcus neoformans ATCC 32719 measured after 24 hrs; format: functional; settings: ATCC 32719, 24 h
[5] = Inhibition of yeast chitin synthase using UDP-GlcNAc as substrate measured after 1 hr; design: species or system Saccharomyces cerevisiae; outline: as §1
Aspergillus fumigatus [6] = test: Antifungal activity against Aspergillus fumigatus GIMCC 3.19 measured after 48 hrs by two-dimensional broth microdilution checkboard method; format: functional; settings: GIMCC 3.19, 48 h
Outline: (§2)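 MICs of each agent alone re-determined in the checkerboard run. Two-dimensional broth microdilution per CLSI M27-A3, 35 °C for 48 h, each test performed twice (duplicate).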

Cryptococcus neoformans [7] = test: Antifungal activity against Cryptococcus neoformans ATCC 32719 measured after 48 hrs by two-dimensional broth microdilution checkboard method; format: functional; settings: ATCC 32719, 48 h; outline: as §2
Candida albicans [8] = test: Antifungal activity against Candida albicans ATCC 76615 measured after 48 hrs by two-dimensional broth microdilution checkboard method; format: functional; settings: ATCC 76615, 48 h; outline: as §2
Aspergillus flavus [9] = test: Antifungal activity against Aspergillus flavus ATCC 16870 measured after 48 hrs by two-dimensional broth microdilution checkboard method; format: functional; settings: ATCC 16870, 48 h; outline: as §2
Aspergillus flavus [10] = test: Synergistic antifungal activity against Aspergillus flavus ATCC 16870 assessed as FIC index measured after 48 hrs in presence of fluconazole by two-dimensional broth microdilution checkboard method; format: functional
Outline: (§3)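 Two-dimensional broth microdilution checkerboard combining test agent with fluconazole per CLSI M27-A3, 35 °C for 48 h, duplicate runs. Combination MICs read. FIC index = MIC_A(comb)/MIC_A(alone) + MIC_B(comb)/MIC_B(alone). Interaction classed synergistic ≤0.5, indifferent >0.5–4, antagonistic >4.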

Cryptococcus neoformans [11] = test: Synergistic antifungal activity against Cryptococcus neoformans ATCC 32719 measured after 48 hrs in presence of fluconazole by two-dimensional broth microdilution checkboard method; format: functional; settings: ATCC 32719, 48 h; outline: as §3
Aspergillus flavus [12] = test: Synergistic antifungal activity against Aspergillus flavus ATCC 16870 assessed as fluconazole MIC mesured after 48 hrs by two-dimensional broth microdilution checkboard method; format: functional; settings: ATCC 16870, 48 h; outline: as §3
Cryptococcus neoformans [13] = test: Synergistic antifungal activity against Cryptococcus neoformans ATCC 32719 assessed as FIC index measured after 48 hrs in presence of fluconazole by two-dimensional broth microdilution checkboard method; format: functional; outline: as §3
Aspergillus fumigatus [14] = test: Synergistic antifungal activity against Aspergillus fumigatus GIMCC 3.19 measured after 48 hrs in presence of fluconazole by two-dimensional broth microdilution checkboard method; format: functional; settings: GIMCC 3.19, 48 h; outline: as §3
Cryptococcus neoformans [15] = test: Synergistic antifungal activity against Cryptococcus neoformans ATCC 32719 assessed as fluconazole MIC mesured after 48 hrs by two-dimensional broth microdilution checkboard method; format: functional; settings: ATCC 32719, 48 h; outline: as §3
Candida albicans [16] = test: Synergistic antifungal activity against Candida albicans ATCC 76615 assessed as FIC index measured after 48 hrs in presence of fluconazole by two-dimensional broth microdilution checkboard method; format: functional; outline: as §3
Aspergillus fumigatus [17] = test: Synergistic antifungal activity against Aspergillus fumigatus GIMCC 3.19 assessed as fluconazole MIC mesured after 48 hrs by two-dimensional broth microdilution checkboard method; format: functional; settings: GIMCC 3.19, 48 h; outline: as §3
Candida albicans [18] = test: Synergistic antifungal activity against Candida albicans ATCC 76615 measured after 48 hrs in presence of fluconazole by two-dimensional broth microdilution checkboard method; format: functional; settings: ATCC 76615, 48 h; outline: as §3
Aspergillus fumigatus [19] = test: Synergistic antifungal activity against Aspergillus fumigatus GIMCC 3.19 assessed as FIC index measured after 48 hrs in presence of fluconazole by two-dimensional broth microdilution checkboard method; format: functional; outline: as §3
Candida albicans [20] = test: Synergistic antifungal activity against Candida albicans ATCC 76615 assessed as fluconazole MIC mesured after 48 hrs by two-dimensional broth microdilution checkboard method; format: functional; settings: ATCC 76615, 48 h; outline: as §3
Aspergillus flavus [21] = test: Synergistic antifungal activity against Aspergillus flavus ATCC 16870 measured after 48 hrs in presence of fluconazole by two-dimensional broth microdilution checkboard method; format: functional; settings: ATCC 16870, 48 h; outline: as §3

CSCC[C@H](NC(=O)Cn1c(=O)c2ccccc2n(C)c1=O)C(=O)O
inhibition (Saccharomyces cerevisiae): 43.1% | MIC (Aspergillus flavus [1]): > 1400 µM | MIC (Candida albicans [2]): > 1400 µM | MIC (Aspergillus fumigatus [3]): 1400 µM (≈ 512 µg/mL) | MIC (Cryptococcus neoformans [4]): 700 µM (≈ 256 µg/mL)

Cn1c(=O)n(CC(=O)N[C@@H](CO)C(=O)O)c(=O)c2ccccc21
inhibition (Saccharomyces cerevisiae): 56.2% | MIC (Aspergillus flavus [1]): 1590 µM (≈ 511 µg/mL) | MIC (Candida albicans [2]): > 1590 µM | MIC (Aspergillus fumigatus [3]): 790 µM (≈ 254 µg/mL) | MIC (Cryptococcus neoformans [4]): > 1590 µM

Cn1c(=O)n(CC(=O)N[C@@H](Cc2ccccc2)C(=O)O)c(=O)c2ccccc21
inhibition (Saccharomyces cerevisiae): 50.5% | MIC (Aspergillus flavus [1]): > 1340 µM | MIC (Candida albicans [2]): > 1340 µM | MIC (Aspergillus fumigatus [3]): > 1340 µM | MIC (Cryptococcus neoformans [4]): > 1340 µM

Cn1c(=O)n(CC(=O)N[C@@H](Cc2cnc[nH]2)C(=O)O)c(=O)c2ccccc21
inhibition (Saccharomyces cerevisiae): 61.5% | IC50 [5]: 300 µM | MIC (Aspergillus flavus [1]): > 1370 µM | MIC (Candida albicans [2]): > 1370 µM | MIC (Aspergillus fumigatus [3]): 1370 µM (≈ 509 µg/mL) | MIC (Cryptococcus neoformans [4]): 680 µM (≈ 253 µg/mL)

CC(C)C[C@H](NC(=O)Cn1c(=O)c2ccccc2n(C)c1=O)C(=O)O
inhibition (Saccharomyces cerevisiae): 52.8% | MIC (Aspergillus flavus [1]): > 1470 µM | MIC (Candida albicans [2]): > 1470 µM | MIC (Aspergillus fumigatus [3]): 730 µM (≈ 254 µg/mL) | MIC (Cryptococcus neoformans [4]): > 1470 µM

OC(Cn1cncn1)(Cn1cncn1)c1ccc(F)cc1F [FLUCONAZOLE]
MIC (Aspergillus fumigatus [6]): 209 µM (≈ 64 µg/mL) | MIC (Cryptococcus neoformans [7]): 104 µM (≈ 31.9 µg/mL) | MIC (Aspergillus flavus [1]): 100 µM (≈ 30.6 µg/mL) | MIC (Candida albicans [2]): 200 µM (≈ 61.3 µg/mL) | MIC (Aspergillus fumigatus [3]): 50 µM (≈ 15.3 µg/mL) | MIC (Candida albicans [8]): 104 µM (≈ 31.9 µg/mL) | MIC (Cryptococcus neoformans [4]): 100 µM (≈ 30.6 µg/mL) | MIC (Aspergillus flavus [9]): 104 µM (≈ 31.9 µg/mL)

Cn1c(=O)n(CC(=O)N2CCC[C@H]2C(=O)O)c(=O)c2ccccc21
MIC (Aspergillus fumigatus [6]): 1540 µM (≈ 512 µg/mL) | MIC (Cryptococcus neoformans [7]): 773 µM (≈ 256 µg/mL) | fractional inhibitory concentration index (FICI) (Aspergillus flavus [10]): 0.3125 | MIC (Cryptococcus neoformans [11]): 386 µM | MIC (Aspergillus flavus [12]): 7 µM | inhibition (Saccharomyces cerevisiae): 75.5% | IC50 [5]: 180 µM | MIC (Aspergillus flavus [1]): 1540 µM (≈ 510 µg/mL) | fractional inhibitory concentration index (FICI) (Cryptococcus neoformans [13]): 1.5 | MIC (Aspergillus fumigatus [14]): 1540 µM | MIC (Candida albicans [2]): > 1540 µM | MIC (Cryptococcus neoformans [15]): 104 µM | fractional inhibitory concentration index (FICI) (Candida albicans [16]): 0.625 | MIC (Aspergillus fumigatus [3]): 770 µM (≈ 255 µg/mL) | MIC (Candida albicans [8]): 773 µM (≈ 256 µg/mL) | MIC (Aspergillus fumigatus [17]): 13 µM | MIC (Candida albicans [18]): 386 µM | MIC (Cryptococcus neoformans [4]): 770 µM (≈ 255 µg/mL) | MIC (Aspergillus flavus [9]): 773 µM (≈ 256 µg/mL) | fractional inhibitory concentration index (FICI) (Aspergillus fumigatus [19]): 1.0625 | MIC (Candida albicans [20]): 13 µM | MIC (Aspergillus flavus [21]): 193 µM

CC(C)[C@H](NC(=O)Cn1c(=O)c2ccccc2n(C)c1=O)C(=O)O
inhibition (Saccharomyces cerevisiae): 18.5% | MIC (Aspergillus flavus [1]): > 1530 µM | MIC (Candida albicans [2]): > 1530 µM | MIC (Aspergillus fumigatus [3]): 760 µM (≈ 253 µg/mL) | MIC (Cryptococcus neoformans [4]): 760 µM (≈ 253 µg/mL)

Cn1c(=O)n(CC(=O)N[C@@H](Cc2c[nH]c3ccccc23)C(=O)O)c(=O)c2ccccc21
inhibition (Saccharomyces cerevisiae): 43.8% | MIC (Aspergillus flavus [1]): 600 µM (≈ 252 µg/mL) | MIC (Candida albicans [2]): > 1210 µM | MIC (Aspergillus fumigatus [3]): > 1210 µM | MIC (Cryptococcus neoformans [4]): 600 µM (≈ 252 µg/mL)

C[C@@H](NC(=O)Cn1c(=O)c2ccccc2n(C)c1=O)C(=O)O
inhibition (Saccharomyces cerevisiae): 47.8% | MIC (Aspergillus flavus [1]): 830 µM (≈ 253 µg/mL) | MIC (Candida albicans [2]): 1670 µM (≈ 510 µg/mL) | MIC (Aspergillus fumigatus [3]): 830 µM (≈ 253 µg/mL) | MIC (Cryptococcus neoformans [4]): 830 µM (≈ 253 µg/mL)

Cn1c(=O)n(CC(=O)NCC(=O)O)c(=O)c2ccccc21
inhibition (Saccharomyces cerevisiae): 22.6% | MIC (Aspergillus flavus [1]): 870 µM (≈ 253 µg/mL) | MIC (Candida albicans [2]): > 1750 µM | MIC (Aspergillus fumigatus [3]): > 1750 µM | MIC (Cryptococcus neoformans [4]): 870 µM (≈ 253 µg/mL)

Cn1c(=O)n(CC(=O)NC(Cc2ccc(OC(=O)Cn3c(=O)c4ccccc4n(C)c3=O)cc2)C(=O)O)c(=O)c2ccccc21 (centres undefined)
MIC (Aspergillus fumigatus [6]): 834 µM (≈ 512 µg/mL) | MIC (Cryptococcus neoformans [7]): 417 µM (≈ 256 µg/mL) | fractional inhibitory concentration index (FICI) (Aspergillus flavus [10]): 0.625 | MIC (Cryptococcus neoformans [11]): 26 µM | MIC (Aspergillus flavus [12]): 26 µM | inhibition (Saccharomyces cerevisiae): 65.3% | IC50 [5]: 166 µM | MIC (Aspergillus flavus [1]): 410 µM (≈ 252 µg/mL) | fractional inhibitory concentration index (FICI) (Cryptococcus neoformans [13]): 0.5625 | MIC (Aspergillus fumigatus [14]): 209 µM | MIC (Candida albicans [2]): 830 µM (≈ 509 µg/mL) | MIC (Cryptococcus neoformans [15]): 52 µM | fractional inhibitory concentration index (FICI) (Candida albicans [16]): 1.125 | MIC (Aspergillus fumigatus [3]): 410 µM (≈ 252 µg/mL) | MIC (Candida albicans [8]): 417 µM (≈ 256 µg/mL) | MIC (Aspergillus fumigatus [17]): 52 µM | MIC (Candida albicans [18]): 417 µM | MIC (Cryptococcus neoformans [4]): 410 µM (≈ 252 µg/mL) | MIC (Aspergillus flavus [9]): 417 µM (≈ 256 µg/mL) | fractional inhibitory concentration index (FICI) (Aspergillus fumigatus [19]): 0.3125 | MIC (Candida albicans [20]): 13 µM | MIC (Aspergillus flavus [21]): 209 µM

CCC(NC(=O)Cn1c(=O)c2ccccc2n(C)c1=O)C(=O)O (centres undefined)
inhibition (Saccharomyces cerevisiae): 13.2% | MIC (Aspergillus flavus [1]): 1600 µM (≈ 511 µg/mL) | MIC (Candida albicans [2]): > 1600 µM | MIC (Aspergillus fumigatus [3]): 800 µM (≈ 255 µg/mL) | MIC (Cryptococcus neoformans [4]): 800 µM (≈ 255 µg/mL)

Cn1c(=O)n(CC(=O)NCCC(=O)O)c(=O)c2ccccc21
inhibition (Saccharomyces cerevisiae): 47.5% | MIC (Aspergillus flavus [1]): 1670 µM (≈ 510 µg/mL) | MIC (Candida albicans [2]): 1670 µM (≈ 510 µg/mL) | MIC (Aspergillus fumigatus [3]): 830 µM (≈ 253 µg/mL) | MIC (Cryptococcus neoformans [4]): 830 µM (≈ 253 µg/mL)

Cn1c(=O)n(CC(=O)NCCCC(=O)O)c(=O)c2ccccc21
inhibition (Saccharomyces cerevisiae): 68.2% | IC50 [5]: 300 µM | MIC (Aspergillus flavus [1]): 1600 µM (≈ 511 µg/mL) | MIC (Candida albicans [2]): 1600 µM (≈ 511 µg/mL) | MIC (Aspergillus fumigatus [3]): 800 µM (≈ 255 µg/mL) | MIC (Cryptococcus neoformans [4]): 800 µM (≈ 255 µg/mL)
